Reference: ChEMBL document CHEMBL3992522, “Antileishmanial Activity of Pyrazolopyridine Derivatives and Their Potential as an Adjunct Therapy with Miltefosine” (J Med Chem, 2017)
Converted amounts (≈) assume the structure as drawn. The source made the active and inactive calls. The calls are words filed in the database; no cut-off is given here.

Columns and labels:
Leishmania donovani [1] = test: Antileishmanial activity against Leishmania donovani MHOM/IN/80/DD8 promastigote forms harboring luciferase gene after 72 hrs by Steady-Glo reagent based luminescence assay; assay type: functional; conditions: MHOM/IN/80/DD8, 72 h
How it was run: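 Exponential-phase Dd8-Luc promastigotes at 1×10^6/mL in M199 with 10% FBS, 24 °C, given 50 and 25 µM for 72 h. Vehicle 0.1% DMSO. Steady-Glo added 1:1, luminescence (RLU) read. IC50 from four-parameter Hill regression, derived only where inhibition exceeded 90%. Means of at least three independent experiments.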

Leishmania donovani [2] = test: Antileishmanial activity against Leishmania donovani MHOM/IN/80/DD8 promastigote forms harboring luciferase gene after 72 hrs by Steady-Glo reagent based two fold dilution assay; assay type: functional; conditions: MHOM/IN/80/DD8, 72 h
How it was run: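 Promastigotes or J774-resident amastigotes treated 72 h with six two-fold dilutions from 200 µM down to 6.25 µM. Luciferase RLU fitted by four-parameter Hill non-linear regression to derive the […] inhibitory concentration (MIC).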

[3] = Stability in pH 1.2 simulated gastric fluid at 5 ug/ml after 120 mins by HPLC method
How it was run: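 Incubated in simulated gastric fluid (pH 1.2) or simulated intestinal fluid (pH 6.5); percentage remaining intact determined after 120 min.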

[4] = Metabolic stability in mouse liver S9 fractions at 1 mM after 60 mins in presence of NADPH by HPLC method; assay type: ADME; conditions: read-out: Stability
[5] = Half life in mouse liver S9 fractions at 1 mM in presence of NADPH by HPLC method; assay type: ADME, tissue-based
Leishmania donovani [6] = test: Antileishmanial activity against Leishmania donovani amastigote forms infected in Balb/c mouse assessed as inhibition of parasitic burden in spleen at 100 mg/kg, ip administered for 5 consecutive days measured on day 7 post last treatment by Giemsa staining based assay relative to control; assay type: functional; conditions: 168 h
Leishmania donovani [7] = test: Antileishmanial activity against Leishmania donovani amastigote forms infected in Balb/c mouse assessed as inhibition of parasitic burden in spleen at 50 mg/kg, ip administered for 5 consecutive days measured 1 week post last treatment by Giemsa staining based assay relative to control; assay type: functional; conditions: 168 h
Leishmania donovani [8] = test: Antileishmanial activity against Leishmania donovani amastigote forms infected in Balb/c mouse assessed as inhibition of parasitic burden in liver at 25 mg/kg, ip co-treated with 5 mg/kg, po miltefosine administered for 5 consecutive days measured on day 4 and 7 post last treatment by Giemsa staining based assay relative to control; assay type: functional
How it was run: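 Combination study with seven groups of 5 infected BALB/c mice, including vehicle (8% DMSO i.p.), infected untreated and miltefosine-alone groups. Treatment daily for 5 days, test compound i.p. and miltefosine orally. Mice killed on days 4 and 7 post-treatment; liver and spleen parasite load counted on Giemsa-stained stamp smears and expressed as LDU relative to infected untreated mice. Mean ± SD, n = 5, three independent experiments.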

Leishmania donovani [9] = test: Antileishmanial activity against Leishmania donovani amastigote forms infected in Balb/c mouse assessed as reduction in liver weight at 12.5 to 200 mg/kg, ip administered for 5 consecutive days; assay type: functional, organism-based
Mus musculus [10] = test: Increase in TNFalpha level in Balb/c mouse splenocytes infected with Leishmania donovani amastigote forms at 25 mg/kg, ip co-treated with 5 mg/kg, po miltefosine administered for 5 consecutive days measured on day 4 post last treatment by sandwich ELISA relative to control; assay type: functional
How it was run: (§1)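 BALB/c mice infected with L. donovani (15 days); treatment for 5 consecutive days, test compound i.p. in 8% DMSO/water, miltefosine oral in TDW; sacrificed day 4 and day 7 post-treatment, n = 5 per group. Splenocytes (2×10^6) cultured 72 h in phenol red-free RPMI 1640 with 5 μg/mL SLA; supernatant cytokines by sandwich ELISA.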

Mus musculus [11] = test: Increase in IFN-gamma level in Balb/c mouse splenocytes infected with Leishmania donovani amastigote forms at 25 mg/kg, ip co-treated with 5 mg/kg, po miltefosine administered for 5 consecutive days measured on day 7 post last treatment by sandwich ELISA relative to control; assay type: functional
How it was run: (§2)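 Splenocytes (2×10^6) from treated infected BALB/c mice taken on day 4 or 7 post-treatment. Cultured in phenol-red-free RPMI 1640 with 5 μg/mL soluble L. donovani antigen for 72 h at 37 °C, 5% CO2. Supernatant cytokines measured by sandwich ELISA against a standard curve. Mean ± SD, n = 5 mice per group, three independent experiments.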

Mus musculus [12] = test: Increase in TNFalpha level in Balb/c mouse splenocytes infected with Leishmania donovani amastigote forms at 25 mg/kg, ip co-treated with 5 mg/kg, po miltefosine administered for 5 consecutive days measured on day 7 post last treatment by sandwich ELISA relative to control; assay type: functional; how it was run: as §1
Mus musculus [13] = test: Increase in IL-12 level in Balb/c mouse splenocytes infected with Leishmania donovani amastigote forms at 25 mg/kg, ip co-treated with 5 mg/kg, po miltefosine administered for 5 consecutive days measured on day 7 post last treatment by sandwich ELISA relative to control; assay type: functional; how it was run: as §2
Mus musculus [14] = test: Decrease in TGFbeta level in Balb/c mouse splenocytes infected with Leishmania donovani amastigote forms at 25 mg/kg, ip co-treated with 5 mg/kg, po miltefosine administered for 5 consecutive days measured on day 7 post last treatment by sandwich ELISA relative to control; assay type: functional; how it was run: as §2
Mus musculus [15] = test: Increase in iNOS mRNA expression level in Balb/c mouse splenocytes infected with Leishmania donovani amastigote forms at 25 mg/kg, ip cotreated with 5 mg/kg, po miltefosine for 5 consecutive days measured on day 4 post last treatment by RT-PCR assay relative to control; assay type: functional
How it was run: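 Infected BALB/c mice dosed for 5 consecutive days (test compound i.p. in 8% DMSO, miltefosine oral), n = 5 per group; splenocytes taken day 4 and day 7 post-treatment. Total RNA extracted and iNOS mRNA quantified by real-time PCR, normalized to mouse β-actin, expressed as fold change over uninfected controls.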

Leishmania donovani [16] = test: Induction of apoptosis in Leishmania donovani MHOM/IN/80/DD8 promastigote forms assessed as early apoptotic cells at 50 uM after 48 hrs by Annexin V-FITC/propidium iodide staining based flow cytometry (reference value: 7.41%); assay type: functional
Mus musculus [17] = test: (§3) Increase in iNOS-mediated NO generation in Balb/c mouse splenocytes infected with Leishmania donovani amastigote forms at 25 mg/kg, ip for 5 consecutive days measured on day 4 and 7 post last treatment followed by soluble Leishmania donovani promastigote antigen-stimulation for 72 hrs by Griess assay relative to control; assay type: functional
How it was run: (§4)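 Splenocytes from treated infected BALB/c mice (5-day regimen, i.p. test compound, oral miltefosine; n = 5) isolated day 4 and day 7 post-treatment. Cultured in phenol red-free RPMI 1640 with 5 μg/mL SLA for 72 h at 37 °C, 5% CO2. Supernatant nitrite measured by Griess assay at 540 nm against a sodium nitrite standard curve.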

Mus musculus [18] = test: as §3, with “50” for “25”; assay type: functional; how it was run: as §4
Leishmania donovani [19] = test: Induction of mitochondrial membrane potential loss in Leishmania donovani MHOM/IN/80/DD8 promastigote forms at 50 uM after 12 hrs by JC-1 staining based flow cytometry (reference value: 5.02%); assay type: functional
[20] = Apparent clearance in Swiss mouse at 50 mg/kg, po by LC-MS/MS analysis; assay type: ADME, organism-based; conditions: in vivo
Mus musculus [21] = test: Restoration of T cell proliferation in Balb/c mouse splenocytes infected with Leishmania donovani amastigote forms at <25 mg/kg, ip administered for 5 consecutive days measured on day 4 and 7 post last treatment followed by soluble Leishmania donovani promastigote antigen-stimulation for 72 hrs by MTT assay relative to control

Structure (SMILES): COc1ccc(C2C3=C(CCC3=O)Nc3c2c(-c2c[nH]c4ccccc24)nn3-c2ccc(Cl)c(Cl)c2)cc1OC (stereo unspecified)
- IC50 (Leishmania donovani [1]): 7.19 µM
- MIC (Leishmania donovani [2]): 50 µM (≈ 28.6 µg/mL)
- Stability [3]: 85%
- remaining at 1 h, 1000 µM [4]: 45%
- half-life at 1000 µM [5]: 50.5 min
- inhibition in vivo at 100 mg/kg (Leishmania donovani [6]): 90%
- inhibition in vivo at 50 mg/kg (Leishmania donovani [7]): > 93%
- inhibition (INH) (Leishmania donovani [8]): >92%
- Activity (Leishmania donovani [9]): Active
- fold change (FC) (Mus musculus [10]): 7.4
- fold change (FC) (Mus musculus [11]): 8.5
- fold change (FC) (Mus musculus [12]): 7.3
- fold change (FC) (Mus musculus [13]): 11.3
- inhibition (INH) (Mus musculus [14]): 93%
- fold change (FC) (Mus musculus [15]): 11.8
- Activity (Leishmania donovani [16]): 11.6%
- fold change (FC) (Mus musculus [17]): 4.1
- fold change (FC) (Mus musculus [18]): 4.7
- Activity (Leishmania donovani [19]): 32.9%
- CL/F [20]: 47.3 mL/min/kg
- fold change (FC) (Mus musculus [21]): 2.2 - 3.4
